Screening results as filed in PubChem BioAssay.
MC4R antag cAMP – antagonists of human melanocortin 4 receptor (MC4R); P32245; MC4R-expressing cells, MTII-stimulated cAMP, LANCE TR-FRET; inhibition, % at 6.5 µM; hit rate 0.48% among 360,000; AID 540295;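 active means inhibition above its plate's cutoff, the mean of tested wells on that plate plus 3 SD, cut at about 29% in these data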;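 further: 0% = Melanotan II alone and 100% = Melanotan II plus saturating MCL0020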
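System: U2OS-MC4R stable cell line; Technique: Eu-cAMP/anti-cAMP TR-FRET, emission 671 nm; Repeats: single well per compound; Also added: Melanotan II; Dosing: one concentration, 6.5 µM nominal; Schedule: 30-min compound, 1-h challenge, 1-h detection, room temperature.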
iPSC survival up – increases survival of single human iPS cells. AID 602274. hiPSC single-cell survival, ATPlite luminescence; 100% = ROCK inhibitor wells, 0% = DMSO. hit rate 0.044% among 360,000. survival enhancement, % at 20 µM; in the data active means survival enhancement above about 18%;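 further: cells exposed to compounds for 16 hours before the ATP read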
ABCB6 inh MLPCN – human ABCB6 transporter inhibition. hit rate 0.19% among 360,000. Q9NP58. K562-ABCB6 porphyrin accumulation, flow cytometry, 1 h; stronger effect = lower value. fluorescence ratio to DMSO, % at 10 µM;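 active means fluorescence ratio to DMSO below 75%, the collection mean minus 3 SD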;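 further: signal is porphyrin accumulated inside mitochondria; 100% equals median channel fluorescence of DMSO control wells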
Target sequence (Q9NP58 whole entry, looked up): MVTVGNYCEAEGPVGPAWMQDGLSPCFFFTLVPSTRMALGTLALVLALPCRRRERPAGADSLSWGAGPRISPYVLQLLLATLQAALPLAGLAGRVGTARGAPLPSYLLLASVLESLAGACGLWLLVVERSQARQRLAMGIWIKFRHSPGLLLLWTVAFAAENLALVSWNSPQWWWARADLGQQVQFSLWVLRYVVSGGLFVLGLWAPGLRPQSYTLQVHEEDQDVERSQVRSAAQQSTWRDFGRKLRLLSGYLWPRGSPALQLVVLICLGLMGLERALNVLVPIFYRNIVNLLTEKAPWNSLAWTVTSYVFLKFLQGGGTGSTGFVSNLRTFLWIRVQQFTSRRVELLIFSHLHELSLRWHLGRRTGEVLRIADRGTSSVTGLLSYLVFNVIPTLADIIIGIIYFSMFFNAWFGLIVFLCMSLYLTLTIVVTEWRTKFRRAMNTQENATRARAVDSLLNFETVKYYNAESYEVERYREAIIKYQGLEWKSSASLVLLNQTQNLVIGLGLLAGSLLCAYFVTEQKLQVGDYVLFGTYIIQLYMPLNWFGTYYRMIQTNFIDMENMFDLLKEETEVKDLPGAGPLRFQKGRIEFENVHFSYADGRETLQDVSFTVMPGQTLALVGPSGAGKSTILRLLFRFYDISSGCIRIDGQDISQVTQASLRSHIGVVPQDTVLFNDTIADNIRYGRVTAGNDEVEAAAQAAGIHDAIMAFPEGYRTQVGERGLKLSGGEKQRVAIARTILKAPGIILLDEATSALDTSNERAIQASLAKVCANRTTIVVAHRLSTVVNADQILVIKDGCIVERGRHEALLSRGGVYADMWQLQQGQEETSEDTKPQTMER
Exocytosis inh – lytic granule exocytosis inhibition; AID 651702; TALL-104 LAMP-1 surface exposure, flow cytometry; cells stimulated with thapsigargin and PMA; hit rate 0.66% among 360,000; inhibition, % at 10 µM;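 active means inhibition above about 55%, limit read from the data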
Tb MetRS inh – Trypanosoma brucei MetRS inhibition | purified T. brucei MetRS, ATP depletion, Kinase-Glo luminescence | inhibition, % at 11.9 µM | hit rate 0.4% among 360,000;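 active means inhibition above a per-plate cutoff of the control wells' mean inhibition plus 3 SD, cut at about 5.5% in these data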;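 further: 0% = DMSO wells median and 100% = median of wells with control inhibitor compound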
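Measured by: Kinase-Glo luciferase luminescence reporting remaining unconsumed ATP. Material: purified T. brucei MetRS enzyme. Doses: 11.9 µM compound single dose, 0.9% DMSO. Medium: HEPES buffer containing pyrophosphatase, BSA, spermine, DTT. Times: 15 min preincubation, 2 h reaction, all 25 °C. Reagent: methionine, ATP and bulk E. coli tRNA.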
MC4R barr agon – agonists of human melanocortin 4 receptor (MC4R) beta-arrestin; activation, % at 8.9 µM; U2OS MC4R beta-arrestin complementation, luminescence; percent of melanotan II response, DMSO zero; AID 540308; hit rate 0.98% among 360,000;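 active means activation above a per-plate cutoff, the mean activation of sample wells on that plate plus 3 SD, cut at about 8% in these data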
MC4R barr conf – human MC4R beta-arrestin agonism confirmation; hit rate 31% among 2,400; activation, % at 8.9 µM; shares compounds with MC4R barr agon; U2OS MC4R beta-arrestin recruitment, luminescence; scaled DMSO 0%, Melanotan II 100%; AID 602192;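 active means mean activation across replicates above the hit cutoff set in the earlier primary screen, cut at about 8% in these data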
MOR-DOR barr ag – activates mu-delta opioid heterodimer, MC4R agonist counter-screen. shares compounds with MC4R barr agon. U2OS PathHunter beta-arrestin, beta-gal luminescence; percent of deltorphin B response, DMSO zero. activation, % at 9.2 µM. hit rate 5.8% among 2,400. AID 602194;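 active means mean activation across replicates exceeds the hit threshold derived in the earlier primary screen, cut at about 18% in these data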;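 further: 100% = deltorphin B at 0.9 µM final and 0% = DMSO alone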
ABCB6 blocker 1 – human ABCB6 transporter inhibition | shares compounds with ABCB6 inh MLPCN | AID 602430 | K562-ABCB6 porphyrin accumulation, flow cytometry, 1 h; stronger effect = lower value | 700 tested, under 10 active | ratio response (% of DMSO), % at 10 µM;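 active means repeat-averaged ratio response below 75% of DMSO, the collection mean minus 3 SD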;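 further: median porphyrin fluorescence at 575 nm with 488 nm excitation from mitochondria; lower ratio means less porphyrin signal so ABCB6 inhibition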
Tb MetRS conf – Trypanosoma brucei MetRS inhibition confirmed | shares compounds with Tb MetRS inh | T. brucei MetRS enzyme, luminescence (ATP depletion) | inhibition, % at 11.9 µM | hit rate 93% among 1,400; in the data active means inhibition above about 7%
Jurkat tox – kills Jurkat cells in T. brucei MetRS counterscreen; shares compounds with Tb MetRS inh; hit rate 12% among 1,400; Jurkat cells viability, ATP luminescence; inhibition, % at 8.3 µM; in the data active means inhibition above about 15%;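 further: 0% = vehicle and 100% = reference inhibitor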
Tb MetRS inh FP – inhibits T. brucei methionyl tRNA synthetase in orthogonal FP test. hit rate 44% among 1,400. inhibition, % at 11.9 µM. shares compounds with Tb MetRS inh. purified T. brucei MetRS, fluorescence polarization; in the data active means inhibition above about 17%;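 further: 0% = vehicle wells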
Exocytosis CP01 – lytic granule exocytosis inhibition | TALL-104 cells, LAMP-1 externalization, flow cytometry; stimulated with PMA plus thapsigargin | hit rate 11% among 1,500 | inhibition, % at 10 µM | AID 651954 | shares compounds with Exocytosis inh; in the data active means inhibition above about 60%;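 further: 0% = stimulated vehicle wells and 100% = unstimulated wells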
An asterisk follows results filed as active; nt = no result shown. Only some compounds are listed: those with a hit (about 2.6% of all), similar ones and a draw of the others.

SMILES	MC4R antag cAMP	iPSC survival up	ABCB6 inh MLPCN	Exocytosis inh	Tb MetRS inh	MC4R barr agon	MC4R barr conf	MOR-DOR barr ag	Exocytosis CP01	others
Cn1c(CCCOc2ccc(Cl)cc2Cl)nnc1SCC(=O)Nc1cccc(F)c1	-2	-2	91	-1	6.8*	19*	9.8*	10	nt	Tb MetRS conf=34*;Jurkat tox=-5;Tb MetRS inh FP=41*
OC(CNCCC1C=Nc2ccccc21)Cn1c2ccc(Cl)cc2c2cc(Cl)ccc21 (centres undefined)	-4	-5	95	71*	0	17*	5	31*	12
O=C(COc1ccc2ccccc2c1)Nc1nc2ccccc2[nH]1	2	0	98	1	9.1*	10*	0	6	nt	Tb MetRS conf=12*;Jurkat tox=2;Tb MetRS inh FP=5
COc1ccc(CCNC(=O)COc2ncnc3ccccc23)cc1	7	0	103	14	0	1	nt	nt	nt
O=C(CSc1nc2cc3ccccc3cc2[nH]1)Nc1ccc(F)cc1	-7	-4	110	1	22*	9.6*	2	6	nt	Tb MetRS conf=28*;Jurkat tox=7;Tb MetRS inh FP=23*
Cc1csc(SCC(=O)NCCc2ccc(Cl)cc2Cl)n1	-5	-3	95	27	1	1	nt	nt	nt
CC(C(=O)NCC1(c2ccccc2)CCCC1)N1CCOCC1 (centres undefined)	-1	3	60*	-2	-1	-2	nt	nt	nt	ABCB6 blocker 1=102
COc1cc(C2C3=C(CC(C)(C)CC3=O)Nc3ccccc3N2C(C)=O)cc(OC)c1OC (centres undefined)	-3	0	96	2	-1	0	nt	nt	nt
FC(F)(F)c1cccc(NC(=S)Nc2ccc(Cl)c(Cl)c2)c1	-6	-1	102	-4	-1	3	nt	nt	nt
COc1cc(C)c(CN2CCN(c3ncccn3)CC2)cc1C	7	0	16*	-2	-1	0	nt	nt	nt	ABCB6 blocker 1=97
COc1cccc(-c2nc(NC(C)C)c3ccccc3n2)c1O	2	-1	49*	2	0	-2	nt	nt	nt	ABCB6 blocker 1=99
CCOc1cc(CNCCc2ccc(S(N)(=O)=O)cc2)ccc1OCc1ccc(Cl)cc1	3	-2	89	103*	-1	12*	71*	58*	94*
CCN(CC(=O)Nc1c(F)cccc1F)C(=O)c1ccc(C#N)cc1	15	0	70*	5	0	-1	nt	nt	nt	ABCB6 blocker 1=99
CCOc1ccccc1CNC(=O)C1CCN(c2nnc(C)c3c(C)n(-c4ccc(C)cc4)nc23)CC1	3	0	98	58*	0	10*	4	9	89*
O=C(Nc1ccc(-c2nc3ccccc3[nH]2)cc1)c1ccccc1NS(=O)(=O)c1ccc(F)cc1	25	6	101	68*	5	15*	6	2	5
COCCCNS(=O)(=O)c1ccc(C)cc1	3	-1	103	-2	-1	-1	nt	nt	nt
CCN(CC)S(=O)(=O)c1ccc(C)c(NC(=O)CN2C(=O)NC3(CCCC3)C2=O)c1	6	0	74*	3	-1	-2	nt	nt	nt	ABCB6 blocker 1=96
O=C(Cc1cccs1)Nc1cccc(-c2nc3cc4ccccc4cc3[nH]2)c1	19	-3	92	66*	2	11*	14*	6	21
NS(=O)(=O)c1ccc(CCNC(=O)CNC(=O)c2ccccc2F)cc1	12	2	105	6	1	2	nt	nt	nt
CCOC(=O)N1CCN(C(=O)CCn2c(=S)[nH]c3ccsc3c2=O)CC1	24	0	100	-2	1	-1	nt	nt	nt
O=C(c1cccs1)N1CCC(c2nc3c(nnn3Cc3ccccc3Cl)c(=O)[nH]2)CC1	-7	0	99	-4	0	-2	nt	nt	nt	ABCB6 blocker 1=100
Cn1c(SCC(=O)Nc2ccc(N3CCOCC3)cc2)nnc1-c1ccccc1	2	-2	103	4	-1	2	nt	nt	nt
COc1cccc(CN2CCN(Cc3cc(OC)c(OC)c(OC)c3)CC2)c1OC	0	0	100	0	0	-1	nt	nt	nt
Cc1ccc(Cl)c(NC(=O)COC(=O)c2ccccc2C(=O)c2ccc(Cl)c([N+](=O)[O-])c2)c1Cl	2	13	99	10	-1	1	nt	nt	nt
CCN1C(=O)CC(N2CCN(CC(=O)NC(C)C)CC2)C1=O (centres undefined)	-2	-2	96	1	0	-1	nt	nt	nt
SMILES	MC4R antag cAMP	iPSC survival up	ABCB6 inh MLPCN	Exocytosis inh	Tb MetRS inh	MC4R barr agon	MC4R barr conf	MOR-DOR barr ag	Exocytosis CP01	others
CC(C)(c1ccccc1)c1ccc(OCC(O)CNC2CCN(Cc3ccccc3)CC2)cc1 (centres undefined)	7	-2	105	62*	0	25*	5	19*	85*
Cc1cccc(NC(=O)CCNC(=O)c2ccccc2Cl)n1	6	0	103	-4	0	-3	nt	nt	nt
CCN(CC)C(=O)CC(c1ccc(OC)cc1)c1c(OC)cc(OC)c2ccc(=O)oc12 (centres undefined)	11	4	101	-4	0	-2	nt	nt	nt
Cc1ccc(NS(=O)(=O)c2ccc(NC(=O)c3cccs3)cc2)c(C)c1	-10	1	94	3	1	-1	nt	nt	nt
COc1ccc2[nH]c3c(C)c4ccncc4c(C)c3c2c1	10	-4	159	70*	1	14*	28*	6	18
O=C(COC(=O)C1CCN(c2ccc(C(F)(F)F)cn2)CC1)Nc1cccc(F)c1	8	0	102	-3	6.0*	13*	-2	6	nt	Tb MetRS conf=19*;Jurkat tox=0;Tb MetRS inh FP=6
